Lipid droplet: inhibitors of hepatocyte lipid droplet formation, primary screen, imaging, high-throughput imaging, BODIPY stain; AML12 mouse hepatocytes, oleate lipid droplets; inhibition, % at 6.5 µM; hit rate 0.4% among 240,000; AID 1656, 2009;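 active means lipid droplet intensity inhibited by at least 50%, with more than 500 cells counted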
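Material: mouse AML12 hepatocyte cell line, fixed after treatment; Timing: compound with oleate, overnight; Technique: high-content imaging of BODIPY-stained droplets and DAPI nuclei; Probe or stimulus: oleate, 100 µM final; Dosing: compound at 6.5 µM only.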
p-CIP stab down: p/CIP-EGFP fusion destabilizers, primary screen, fluorescence, F442A cells. AID 1984, 2009. decrease of EGFP signal, % at 10 µM. 16 h. hit rate 0.01% among 290,000. Q05BA5;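 active means EGFP signal decrease of at least 30% at 10 µM or well 3 SD below plate mean, unless failing retest; inactive means the rest, including hits failing retest or dose response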
Target sequence (Q05BA5 1-1403): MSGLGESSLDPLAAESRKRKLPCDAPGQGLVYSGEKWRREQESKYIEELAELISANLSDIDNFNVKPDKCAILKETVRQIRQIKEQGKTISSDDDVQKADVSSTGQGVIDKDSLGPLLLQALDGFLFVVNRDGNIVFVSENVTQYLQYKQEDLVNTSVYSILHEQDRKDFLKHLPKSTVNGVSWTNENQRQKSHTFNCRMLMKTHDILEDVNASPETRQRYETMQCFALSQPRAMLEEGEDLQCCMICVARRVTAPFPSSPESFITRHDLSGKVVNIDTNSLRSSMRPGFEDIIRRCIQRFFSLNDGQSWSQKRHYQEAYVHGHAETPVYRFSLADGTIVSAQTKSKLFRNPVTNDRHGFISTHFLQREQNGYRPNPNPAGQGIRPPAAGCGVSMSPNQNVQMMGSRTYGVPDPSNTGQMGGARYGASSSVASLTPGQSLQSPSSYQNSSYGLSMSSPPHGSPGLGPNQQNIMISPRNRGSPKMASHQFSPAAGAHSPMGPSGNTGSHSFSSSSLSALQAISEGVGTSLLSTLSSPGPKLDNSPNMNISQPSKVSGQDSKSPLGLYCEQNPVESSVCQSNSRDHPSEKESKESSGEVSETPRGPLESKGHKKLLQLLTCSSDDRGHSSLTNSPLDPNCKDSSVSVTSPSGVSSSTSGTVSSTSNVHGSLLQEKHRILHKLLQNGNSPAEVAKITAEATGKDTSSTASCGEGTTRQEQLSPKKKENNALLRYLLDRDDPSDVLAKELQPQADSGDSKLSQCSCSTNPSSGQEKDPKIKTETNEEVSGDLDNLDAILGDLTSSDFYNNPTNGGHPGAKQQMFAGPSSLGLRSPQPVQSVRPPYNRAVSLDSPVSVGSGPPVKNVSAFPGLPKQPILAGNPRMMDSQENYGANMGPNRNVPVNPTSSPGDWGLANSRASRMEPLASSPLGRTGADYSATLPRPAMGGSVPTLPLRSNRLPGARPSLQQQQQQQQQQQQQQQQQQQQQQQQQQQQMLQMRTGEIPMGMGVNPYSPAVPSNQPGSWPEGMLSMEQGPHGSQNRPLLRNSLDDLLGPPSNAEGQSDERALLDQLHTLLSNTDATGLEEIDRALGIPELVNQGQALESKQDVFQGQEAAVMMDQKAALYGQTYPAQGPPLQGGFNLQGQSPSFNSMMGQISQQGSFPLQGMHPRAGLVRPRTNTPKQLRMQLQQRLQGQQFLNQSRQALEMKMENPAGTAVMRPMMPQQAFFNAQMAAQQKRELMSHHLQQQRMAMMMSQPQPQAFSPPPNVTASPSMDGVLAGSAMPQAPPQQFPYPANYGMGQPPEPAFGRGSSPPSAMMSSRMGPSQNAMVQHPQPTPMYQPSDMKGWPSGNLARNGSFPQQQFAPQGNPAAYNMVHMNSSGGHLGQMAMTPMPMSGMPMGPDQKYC
Mdm2 ligase inh: MDM2-luciferase reporter signal enhancers, primary screen, MDM2 E3 ligase inhibitor project, cell-based, luminescence, 1536-well; cell-based MDM2 ubiquitination luciferase reporter, 2 h; 0 = plate control, 100 = twice control, blank-subtracted; E3 ubiquitin-protein ligase Mdm2 (Homo sapiens), Q00987; hit rate 0.11% among 210,000; AID 1230, 2008; signal enhancement, % at 5 µM;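 active means signal enhancement of 30% or more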;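 further: luminescence tracks abundance of the self-degrading MDM2-luciferase fusion protein; higher signal means inhibition of MDM2 E3 ligase activity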
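Material: Stable MDM2–luciferase fusion reporter cells | Amount: 2000 cells seeded into each well | Dosing: One concentration, 5 µM, with 0.2% DMSO | Incubation: 4 h cell settling then 2 h compound exposure, 37 °C | Measured by: Luciferase luminescence | Read-out basis: % enhancement relative to plate controls after blank subtraction | Benchmarks: Control and blank well means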
Lipid drop inh: hepatocyte lipid droplet accumulation inhibitors, confirmation, imaging, AML12 mouse hepatocytes, single concentration, high-content; shares compounds with Lipid droplet; BODIPY lipid droplet imaging; droplets induced with 100 µM oleic acid; inhibition, % at 5.2 µM; hit rate 65% among 870;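 active means inhibition of lipid droplet metric at least 50%, with more than 300 cells in each of four replicates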;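 further: plate controls were DMSO with oleic acid for no effect and 5 µM Triacsin-C for full effect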
AML12 tox img: AML12 hepatocyte cytotoxicity, counter-screen for hepatic lipid droplet formation project, imaging, DAPI nuclear morphology imaging; shares compounds with Lipid droplet; z-score at 5 µM; AML12 mouse hepatocytes; active compounds read high; cells fed 100 µM oleate overnight; hit rate 3% among 870; in the data active means z-score above about 6.3;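 further: compound exposure lasted overnight at 37 °C before fixation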
AML12 tox conf: AML12 hepatocyte cytotoxicity, confirmation, cytotoxicity control for hepatic lipid droplet formation project, cell-based, single concentration; shares compounds with Lipid droplet; AML12 mouse hepatocyte viability, ATP luminescence; cells loaded with 100 µM oleic acid; cytotoxicity, % at 50 µM; 530 tested, under 10 active; AID 463219, 2010;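 active means cytotoxicity above 50% in each of four replicates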;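 further: compound exposure lasted overnight at 37 °C before the ATP read; 0% = DMSO-treated cells and 100% = wells with no cells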
* marks the source's active call; other numbers are inactive results; . = no result given. The sample as a whole holds a higher share of hits than the screen did.

SMILES | Lipid droplet | p-CIP stab down | Mdm2 ligase inh | Lipid drop inh | AML12 tox img | others
COCCN1C(=O)/C(=C/c2ccc(N3CCCC3)cc2C)SC1=S | 105* | -558 | -17 | 105* | -0.08
CC1(C)Oc2ccc3ccc(=O)oc3c2/C(=C/Nc2cccc(O)c2)C1=O | -3 | 4 | -11 | . | .
C=C(C)[C@@H]1CCC2(C(=O)O)CC[C@]3(C)[C@H](CC[C@@H]4[C@@]5(C)CCC(=O)C(C)(C)[C@@H]5CC[C@]43C)[C@@H]12 (some centres undefined) | 8 | -4 | . | . | .
COc1ccc(COC(=O)c2ccc(S(=O)(=O)N3CCC(C)CC3)cc2)cc1 | -8 | -14 | . | . | .
CC1(C)CC2CC(C)(CN2C(=O)c2cc(-c3ccccc3)on2)C1 (centres undefined) | -12 | -3 | . | . | .
CCOc1ccccc1Nc1nnc(SC(C)C(=O)Nc2nc(-c3ccccc3)cs2)s1 (centres undefined) | 75* | 2 | 12 | 105* | -0.2 | AML12 tox conf=7
Cn1cc(C(=O)Nc2ccc(C#N)cc2)c2ccccc2c1=O | 0 | 9 | . | . | .
CCN1CCN(c2cc(C)c3cc(NC(=O)CCC(=O)Nc4ccc(OC)cc4OC)ccc3n2)CC1 | 89* | -3 | . | 94* | 0.97 | AML12 tox conf=16
COc1ccc(CCN2C(=O)CC(N3CCOCC3)C2=O)cc1 (centres undefined) | 11 | 0 | 9 | . | .
O=C1N(CN2CCN(Cc3ccccc3)CC2)c2ccccc2C12OCCCO2 | 17 | -3 | -9 | . | .
COc1cc2ncnc(NCc3ccc(Cl)cc3)c2cc1OC | 51* | 5 | -6 | 70* | 13*
Cc1c(S(=O)(=O)c2ccccn2)c(N)n(Cc2ccccc2Cl)c1C | -4 | -9 | 0 | . | .
CC(C(=O)NCCN1CCOCC1)(c1ccccc1)c1ccccc1 | 0 | -1 | -7 | . | .
CCOc1ccc(CCNC(=O)Nc2cccc(OC)c2)cc1OCC | 125* | -12 | . | 110* | -0.61 | AML12 tox conf=9
CCOc1ccccc1NC(=O)C1CCN(C(=O)NCc2ccccc2)CC1 | 130* | 8 | . | 110* | -0.4 | AML12 tox conf=6
Cc1onc(-c2ccccc2)c1NC(=O)Nc1ccc(OC(F)F)cc1 | 8 | -5 | -10 | . | .
COC(=O)c1c(C)oc(C)c1S(=O)(=O)N(Cc1ccccc1)C(C)C | -30 | -4 | -6 | . | .
O=C(O)c1c(-c2ccccc2)c(-c2ccccc2)nc2ccccc12 | 5 | 18 | -1 | . | .
O=C(Nc1nc(-c2ccccc2)cs1)C1CCCCN1S(=O)(=O)c1ccc(Cl)cc1 (centres undefined) | 62* | -38 | -17 | 91* | -0.081 | AML12 tox conf=2
O=C(NCCc1cccc(Cl)c1)c1ccc2c(c1)OCO2 | -8 | 1 | . | . | .
Cc1ccc2cccc(OCC(=O)N3CC(C)CC(C)C3)c2n1 (centres undefined) | -17 | 7 | -23 | . | .
O=C(c1ccc(S(=O)(=O)Nc2cccc(C(F)(F)F)c2)cc1)N1CCOCC1 | 58* | -4 | . | 90* | 0.61 | AML12 tox conf=18
COc1ccc(Cl)cc1NC(=O)CCc1ccccc1 | -14 | 8 | -11 | . | .
O=C(NCCc1ccccc1)c1cc(=O)[nH]c2ccccc12 | 13 | 4 | -35 | . | .
COC(=O)C1=C(CS(=O)(=O)c2ccc(OC)cc2)NC(=O)NC1c1ccccc1 (centres undefined) | -19 | 7 | . | . | .
SMILES | Lipid droplet | p-CIP stab down | Mdm2 ligase inh | Lipid drop inh | AML12 tox img | others
O=C(CSc1nc(-c2ccco2)cc(C(F)(F)F)n1)Nc1ccc(C(=O)N2CCOCC2)cc1 | 59* | -5 | 4 | 90* | -0.19 | AML12 tox conf=9
C1CCCC(NC2=NCCO2)CCC1 | 2 | 6 | -17 | . | .
Cc1cccc(C(=O)NNC(=O)CCCCC(=O)NNC(=O)c2cccc(C)c2)c1 | -14 | 1 | . | . | .
CC(=O)c1cccc(NC(=O)CN(Cc2ccccc2)S(C)(=O)=O)c1 | -8 | -18 | -15 | . | .
CCOC(=O)c1ccc(NC(=O)COc2ccc(S(=O)(=O)N3CCCC3)cc2)cc1 | 0 | 0 | 9 | . | .
CCc1nn(CC(=O)NCCCN2CCN(CC)CC2)c(=O)c2cc3occc3n12 | -2 | 0 | . | . | .
CCOc1ccccc1NC(=O)C(Sc1nnnn1C)c1ccccc1 (centres undefined) | -7 | 0 | -4 | . | .
COc1ccc(OC)c(CCNC(=O)C(C)n2nc(C)c3c(C)n(-c4ccc(C)cc4)nc3c2=O)c1 (centres undefined) | 60* | -38 | . | 99* | -0.052 | AML12 tox conf=22
Cc1cc(=O)nc2c3ccccc3n(CC(=O)NCCCN3CCCCC3C)n12 (centres undefined) | -23 | -4 | . | . | .
CCc1ccc(NS(=O)(=O)c2c(C)noc2C)cc1 | 0 | -4 | . | . | .
Cc1ccc(-n2nc(C)c3c(=O)[nH]c(C(F)(F)F)nc32)cc1 | 74* | -1 | -3 | 12 | -0.31
O=C(Cn1nc(-c2cccc(Cl)c2)ccc1=O)Nc1cccnc1 | . | 0 | -12 | . | .
CCN(CC(=O)Nc1ccc(NC(C)=O)cc1)Cc1c(O)ccc2cc(Br)ccc12 | -8 | -4 | . | . | .
CCCCOc1ccc(-c2ncc([N+](=O)[O-])cn2)cc1 | 51* | 0 | -22 | 19 | 0.84
CCOC(=O)c1ccc(NC(=O)COc2ccc(S(=O)(=O)NC(C)(C)C)cc2)cc1 | 96* | -6 | 2 | 107* | -0.023 | AML12 tox conf=3
CC(O)CNC12CC3CC(CC(C3)C1)C2 (centres undefined) | 2 | -4 | -6 | . | .
COc1ccccc1NS(=O)(=O)c1ccc(N/N=C/c2c(C)nn(-c3ccccc3)c2N2CCCC2)c([N+](=O)[O-])c1 | 100* | -4 | -6 | 114* | -1 | AML12 tox conf=25
O=C(CSc1nc(O)cc(=O)[nH]1)N1c2ccccc2Sc2ccccc21 | 56* | -8 | 0 | 9 | 0.47
COc1cccc(NC(=O)NCCC2=CCCCC2)c1 | -1 | -12 | -3 | . | .
COc1ccc(C2CC(c3cccs3)=NN2C(=O)c2ccc(Br)o2)cc1 (centres undefined) | 83* | 2 | -6 | 93* | 0.47 | AML12 tox conf=-11
COc1cc2c3nnc(-c4ccc(F)cc4)c-3cn(Cc3cccc(C)c3)c2cc1OC | 54* | -7 | -23 | 40 | 4.4
CC(NC(=O)Nc1ccc([N+](=O)[O-])cc1)C(c1cccs1)N1CCCC1 (centres undefined) | -90 | 6 | -1 | . | .
O=C(Nc1ccccc1F)C1CCN(C(=O)NCc2ccccc2)CC1 | 0 | -3 | . | . | .
COc1ccc(C2(c3ccc(OC)cc3)NC(=O)N(CC(=O)Nc3ccc(C(=O)N(C)C)cc3)C2=O)cc1 | 2 | 11 | . | . | .
COC(=O)c1ccc(-c2noc(CN(C)CC3CCCCO3)n2)cc1 (centres undefined) | 50* | 8 | -7 | 8 | 0.057
Cc1ccc(OCc2cc(C(=O)N(C)CCc3nc4ccccc4[nH]3)no2)cc1C | -18 | 11 | . | . | .

Bioassay records deposited in PubChem by several laboratories.
